According to ChEMBL document CHEMBL1255448, “The 6-aminoquinolone WC5 inhibits human cytomegalovirus replication at an early stage by interfering with the transactivating activity of viral immediate-early 2 protein” (Antimicrob Agents Chemother, 2010):
The source made the active and inactive calls. The rule behind the calls is not given here.

Tests used:
Human betaherpesvirus 5 [1] = test: Antiviral activity against human cytomegalovirus AD169 in human HFF assessed as reduction of viral entry into fibroblast after 2 hrs at 37 degC; settings: Human betaherpesvirus 5, AD169, 2 h
Human betaherpesvirus 5 [2] = test: Antiviral activity against human cytomegalovirus AD169 infected in human HFF assessed as virus yield reduction; format: functional, organism-based; settings: Human betaherpesvirus 5, AD169
Human betaherpesvirus 5 [3] = test: Antiviral activity against 0.1 MOI human cytomegalovirus AD169 infected in human cells expressing UL112/113-EGFP reporter assessed as inhibition of IE2 transactivating activity after 48 hrs of infection by confocal fluorescence microscopy
Human betaherpesvirus 5 [4] = test: Antiviral activity against 0.1 MOI human cytomegalovirus AD169 infected in human U373-MG cells expressing UL54-EGFP reporter assessed as inhibition of EGFP expression after 48 hrs of infection by confocal fluorescence microscopy; format: functional, organism-based; settings: U-373MG ATCC
Summary of the method: (§1)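 Stable U373-MG reporter cells were seeded on coverslips at 3×10^5 per well and infected with AD169 at MOI 0.1 or 0.5. They were then treated with 50 µM drug, 5 µM fomivirsen (also given 1 h before and during infection) or 0.2% DMSO. At 48 h p.i. cells were fixed in 4% paraformaldehyde for 15 min, and EGFP-positive cells were counted by confocal microscopy at 20×.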

Human betaherpesvirus 5 [5] = test: Antiviral activity against 0.5 MOI human cytomegalovirus AD169 infected in human U373-MG cells expressing UL112/113-EGFP reporter assessed as inhibition of EGFP expression after 48 hrs of infection by confocal fluorescence microscopy; format: functional, organism-based; settings: U-373MG ATCC
Summary of the method: as §1

Human betaherpesvirus 5 [6] = test: Antiviral activity against 0.1 MOI human cytomegalovirus AD169 infected in human HFF assessed as virus yield reduction by yield reduction assay; format: functional, organism-based; settings: Human betaherpesvirus 5, AD169
Human betaherpesvirus 5 [7] = test: Antiviral activity against 0.5 MOI human cytomegalovirus AD169 infected in human U373-MG cells expressing UL54-EGFP reporter assessed as inhibition of EGFP expression after 48 hrs of infection by confocal fluorescence microscopy; format: functional, organism-based; settings: U-373MG ATCC
Summary of the method: as §1

Human betaherpesvirus 5 [8] = test: Antiviral activity against 0.1 MOI human cytomegalovirus AD169 infected in human cells expressing UL54-EGFP reporter assessed as inhibition of IE2 transactivating activity after 48 hrs of infection by confocal fluorescence microscopy
Human betaherpesvirus 5 [9] = test: Antiviral activity against 0.1 MOI human cytomegalovirus AD169 infected in human HFF assessed as inhibition of early phase UL54 mRNA expression after 16 hrs by RT-PCR analysis
Human betaherpesvirus 5 [10] = test: Antiviral activity against 1 MOI human cytomegalovirus AD169 infected in human HFF assessed as inhibition of viral replication up to 30 hrs post infection
[11] = Selectivity index, ratio of CC50 for human HFF to EC50 for human cytomegalovirus AD169
Summary of the method: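 Selectivity index is CC50 from the HFF MTT assay divided by EC50 from the AD169 plaque reduction assay in HFF.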

Human betaherpesvirus 5 [12] = test: Antiviral activity against 0.1 MOI human cytomegalovirus AD169 infected in human HFF assessed as inhibition of immediate early phase UL122 mRNA expression after 16 hrs by RT-PCR analysis; format: functional, organism-based
Summary of the method: (§2)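 HFF seeded at 6×10^5 per well, infected with AD169 at MOI 0.1 PFU/cell, then given 50 µM drug or 0.2% DMSO. ActD 5 µg/ml, CHX 75 µg/ml and FOS 750 µM served as IE, E and L transcription controls. Total RNA was taken at 16 and 48 h p.i.; 1 µg was reverse-transcribed with random hexamers and MuLV RT. PCR used UL122/UL123 (IE), UL54/UL84 (E) and UL55/UL75 (L) primers with a β-actin control, and products were read on ethidium bromide agarose gels.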

Human betaherpesvirus 5 [13] = test: Antiviral activity against 0.1 MOI human cytomegalovirus AD169 infected in human HFF assessed as inhibition of early phase UL84 mRNA expression after 16 hrs by RT-PCR analysis
[14] = Inhibition of human cytomegalovirus DNA polymerase catalytic subunit UL54/UL44 assessed as incorporation of [3H]dTTP; design: species or system Human betaherpesvirus 5
Summary of the method: (§3)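 Filter-based assay with purified baculovirus-expressed UL54 catalytic subunit, alone or with UL44 accessory subunit. Incorporation of [3H]dTTP into poly(dA)-oligo(dT)12-18 template-primer was measured across serial compound dilutions, with FOS as control. Means ± standard deviations from four independent experiments.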

Human betaherpesvirus 5 [15] = test: Antiviral activity against 0.1 MOI human cytomegalovirus AD169 infected in human U373-MG cells expressing UL112/113-EGFP reporter assessed as inhibition of EGFP expression after 48 hrs of infection by confocal fluorescence microscopy; format: functional, organism-based; settings: U-373MG ATCC
Summary of the method: as §1

Human betaherpesvirus 5 [16] = test: Antiviral activity against 0.1 MOI human cytomegalovirus AD169 infected in human HFF assessed as inhibition of immediate early phase P72 protein expression after 24 hrs by Western blot analysis; format: functional, organism-based
Summary of the method: (§4)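 HFF infected with HCMV AD169 at MOI 0.1 PFU/cell, treated with 50 µM compound or 0.2% DMSO. ActD 5 µg/ml, CHX 75 µg/ml and FOS 750 µM served as controls. Harvests at 24, 48 and 72 h p.i. were lysed in NP-40 buffer, then SDS-PAGE and PVDF blotting. Probes were anti-IE1/IE2 (p72/p86) MAb or anti-UL55, then HRP secondary and ECL. β-actin reprobe was the internal control.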

Human betaherpesvirus 5 [17] = test: Antiviral activity against 0.01 MOI human cytomegalovirus AD169 infected in human HFF assessed as virus yield reduction by yield reduction assay; format: functional, organism-based; settings: Human betaherpesvirus 5, AD169
Human betaherpesvirus 5 [18] = test: Antiviral activity against 0.1 MOI human cytomegalovirus AD169 infected in human HFF assessed as inhibition of immediate early phase UL123 mRNA expression after 16 hrs by RT-PCR analysis; format: functional, organism-based
Summary of the method: as §2

Human betaherpesvirus 5 [19] = test: Antiviral activity against 1 MOI human cytomegalovirus AD169 infected in human HFF assessed as virus yield reduction by yield reduction assay; format: functional, organism-based; settings: Human betaherpesvirus 5, AD169
Human betaherpesvirus 5 [20] = test: Antiviral activity against 0.1 MOI human cytomegalovirus AD169 infected in human HFF assessed as inhibition of immediate early phase P86 protein expression after 24 hrs by Western blot analysis; format: functional, organism-based
Summary of the method: as §4

Human betaherpesvirus 5 [21] = test: Antiviral activity against human cytomegalovirus AD169 in human HFF assessed as reduction of viral attachment to fibroblast at 4 degC; format: functional, organism-based
Summary of the method: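 Prechilled HFF monolayers received 100 PFU AD169 together with graded compound or heparin control for 2 or 4 h at 4°C. Cells were washed with cold PBS, overlaid with compound-free 0.6% methylcellulose medium and kept 10 days at 37°C. Plaques were stained with crystal violet and counted. Three experiments were run in duplicate; mean ± SD.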

Human betaherpesvirus 5 [22] = test: Antiviral activity against 0.1 MOI human cytomegalovirus AD169 infected in human HFF assessed as inhibition of late phase UL55 protein expression after 72 hrs of infection by Western blot analysis; format: functional, organism-based
Summary of the method: as §4

[23] = Inhibition of human cytomegalovirus DNA polymerase catalytic subunit UL54 assessed as incorporation of [3H]dTTP; design: species or system Human betaherpesvirus 5
Summary of the method: as §3

Human betaherpesvirus 5 [24] = test: Antiviral activity against human cytomegalovirus AD169 infected in human HFF assessed as inhibition of plaque formation by plaque reduction assay; format: functional, organism-based; settings: Human betaherpesvirus 5, AD169
Summary of the method: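 Plaque reduction against AD169 in HFF. EC50 is the concentration giving 50% inhibition of plaque formation, reported as mean ± SD of at least three independent experiments run in duplicate.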

With `Nc1cc2c(=O)c(C(=O)O)cn(C3CC3)c2cc1N1CCN(c2ccccn2)CC1` the EC50 (Human betaherpesvirus 5 [1]) was greater than 25 µM, the EC50 (Human betaherpesvirus 5 [2]) was 8.6 µM and the inhibition (Human betaherpesvirus 5 [3]) was “Active”. The inhibition (Human betaherpesvirus 5 [4]) was “Active”, the inhibition (Human betaherpesvirus 5 [5]) was “Active” and the EC90 (Human betaherpesvirus 5 [6]) was 34.7 µM. The inhibition (Human betaherpesvirus 5 [7]) was “Active”, the inhibition (Human betaherpesvirus 5 [8]) was “Active” and the inhibition (Human betaherpesvirus 5 [9]) was “Active”. For the same compound, the Activity (Human betaherpesvirus 5 [10]) was “Active”, the “Selectivity Index” value [11] was 479 and the inhibition (Human betaherpesvirus 5 [12]) was “inactive”. For the same compound, the inhibition (Human betaherpesvirus 5 [13]) was “Active”, the IC50 [14] was greater than 100 µM and the inhibition (Human betaherpesvirus 5 [15]) was “Active”. The inhibition (Human betaherpesvirus 5 [16]) was “inactive”, the EC90 (Human betaherpesvirus 5 [17]) was 8.5 µM and the inhibition (Human betaherpesvirus 5 [18]) was “inactive”. The EC90 (Human betaherpesvirus 5 [19]) was 51.9 µM, the inhibition (Human betaherpesvirus 5 [20]) was “inactive” and the Activity (Human betaherpesvirus 5 [21]) was “inactive”. The inhibition (Human betaherpesvirus 5 [22]) was “Active”, the IC50 [23] was greater than 100 µM and the EC50 (Human betaherpesvirus 5 [24]) was 0.9 µM.
